For orientation: IC50 means the concentration that inhibits the measured activity by half. A lower IC50 goes with greater potency in that assay. The inhibition in vivo is the share of the control response that was lost under treatment.

Series [1] concerns the target T1, Prostaglandin G/H synthase 1 (Ovis aries, UniProt P05979).
T1 sequence (P05979 whole entry): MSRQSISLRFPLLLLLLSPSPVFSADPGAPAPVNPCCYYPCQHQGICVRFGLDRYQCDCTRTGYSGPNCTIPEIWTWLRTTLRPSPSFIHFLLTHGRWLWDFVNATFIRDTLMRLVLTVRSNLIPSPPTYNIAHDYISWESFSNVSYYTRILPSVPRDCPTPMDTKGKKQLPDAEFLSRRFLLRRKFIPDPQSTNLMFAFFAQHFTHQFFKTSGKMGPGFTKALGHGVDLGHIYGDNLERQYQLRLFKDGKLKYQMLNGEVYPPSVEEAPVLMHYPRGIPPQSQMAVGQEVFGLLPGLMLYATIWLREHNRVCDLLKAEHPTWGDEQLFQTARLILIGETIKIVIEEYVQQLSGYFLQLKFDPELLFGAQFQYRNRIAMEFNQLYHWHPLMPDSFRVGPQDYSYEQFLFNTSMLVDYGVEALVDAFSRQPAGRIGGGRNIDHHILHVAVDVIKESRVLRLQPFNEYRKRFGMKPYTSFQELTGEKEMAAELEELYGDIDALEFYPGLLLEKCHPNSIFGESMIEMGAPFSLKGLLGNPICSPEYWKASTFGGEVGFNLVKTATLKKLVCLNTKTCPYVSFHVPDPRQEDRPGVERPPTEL
The series can be described thus: Inhibition of ovine COX-1 using arachidonic acid as substrate incubated for 5 mins by fluorescence-based assay. In outline: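 COX-1 fluorometric inhibitor-screening kit. Assay buffer, COX-1 cofactor and arachidonic acid were combined with test compound and incubated 5 min at 37 °C. Inhibition derived from RFU relative to 100%-activity and blank controls. Run in triplicate; IC50 taken from concentration curves.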

The nature of series [2]: Inhibition of soyabean 15-LOX preincubated for 5 mins followed by susbtrate addition measured after 10 mins by colorimetric method. Set-up: species or system Glycine max. In short, it runs like this: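 Soybean lipoxygenase assessed with a commercial lipoxygenase assay kit, following the kit instructions. IC50 values determined.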
Series [3] relates to Mus musculus. The series can be described thus: Antiinflammatory activity in DNFB-induced ICR mouse model of auricle edema assessed as inhibition of ear swelling at 5 mg/kg, ig administered once daily for 6 days followed by 1% DNFB solution applied on right ear measured after 24 hrs relative to untreated control. Format: functional. The following applies: po. In outline:
(§1)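 Male ICR mice, 18-22 g, randomized by weight, 6 per group. Dosed by intragastric route once daily for 6 days; saline given to normal and model groups. Right ear coated with 10 uL 1% DNFB (DNFB in acetone/olive oil); left ear received acetone/olive oil only. Mice killed 24 h later and both ears weighed. Swelling = right minus left ear weight; inhibition calculated versus model control.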

The subject of a further series is RAW264.7. Kind of series: Cytotoxicity against mouse RAW264.7 cells assessed as cell viability up to 50 uM after 24 hrs by MTT assay. Format: cell-based. The note with it: raw264.7, 24 h. In short, it runs like this: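 RAW264.7 cells (ATCC), about 1.0×10^5 cells/ml, were held 2 h in serum-free medium at 37°C, 5% CO2. The supernatant was replaced with RPMI 1640 containing compound at 0, 5, 10, 20, 30, 40 or 50 μM for 24 h. MTT (5 mg/mL stock) was added for the final 4 h. Formazan was dissolved in DMSO and OD570 read. Survival was compared with blank.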
A general note: Formazan colour is commonly taken as a measure of viable cells.

Series [4] has as its system Mus musculus. Kind of series: Antiinflammatory activity in DNFB-induced ICR mouse model of auricle edema assessed as inhibition of ear swelling at 0.5 mg/kg, ig administered once daily for 6 days followed by 1% DNFB solution applied on right ear measured after 24 hrs relative to untreated control. Format: functional. The note with it: po. In short, it runs like this: as §1

In the case of `Cc1nc(C)c(CN2CCN(C(=O)c3cc4cc(Cl)ccc4n3Cc3ccc(Cl)cc3)CC2)nc1C`, the figures for the IC50 in series [1] and in series [2] were 312 nM and 339 nM, respectively. Also, in the series on Mus musculus [3], the inhibition in vivo at 5 mg/kg turned out to be 64.9%.

`O=C(c1cc2cc(Cl)ccc2n1Cc1ccc(Cl)cc1)N1CCN(Cc2ccc(C(F)(F)F)cc2)CC1`: in the series on Mus musculus [3], the inhibition in vivo at 5 mg/kg is 30.4%.

Consider `O=C(c1cc2cc(Cl)ccc2n1Cc1ccc(F)cc1)N1CCN(Cc2ccc(C(F)(F)F)cc2)CC1`, for which the inhibition in vivo at 5 mg/kg with Mus musculus [3] amounted to 27.8%.

In turn, `CC(c1cc2ccccc2s1)N(O)C(N)=O` (configuration not stated) [ZILEUTON] showed an IC50 in series [2] of 38.9 nM.

Take `O=C(c1cc2cc(Cl)ccc2n1Cc1ccc(Cl)cc1)N1CCN(Cc2ccc(F)cc2)CC1`: the inhibition in vivo at 5 mg/kg in the series on Mus musculus [3] amounted to 29.1%.

As to `O=C(c1cc2cc(Cl)ccc2n1Cc1ccc(F)cc1)N1CCN(Cc2ccc3c(c2)OCO3)CC1`, in the series on Mus musculus [3], the inhibition in vivo at 5 mg/kg came to 34.2%.

On to `Cc1ccc(CN2CCN(C(=O)c3cc4cc(Cl)ccc4n3Cc3ccc(Cl)cc3)CC2)cc1`, for which the inhibition in vivo at 5 mg/kg in the series on Mus musculus [3] is 39.2%.

As for `Cc1cncc(CN2CCN(C(=O)c3cc4cc(Cl)ccc4n3Cc3ccc(F)cc3)CC2)c1`, the inhibition in vivo at 5 mg/kg in the series with Mus musculus [3] worked out at 25.4%.

As to `COc1ccc2[nH]cc(CCNC(=O)c3cc4cc(Cl)ccc4n3Cc3ccc(Cl)cc3)c2c1`, in the series with Mus musculus [3], the inhibition in vivo at 5 mg/kg was 44.3%.

Regarding `CN1CCN(C(=O)c2cc3cc(Cl)ccc3n2Cc2ccc(F)cc2)CC1`, in the series on Mus musculus [3], the inhibition in vivo at 5 mg/kg came to 36.7%.

Turning to `Cc1nc(C)c(CNC2CCN(C(=O)c3cc4cc(Cl)ccc4n3Cc3ccc(F)cc3)C2)nc1C` (configuration not stated), the inhibition in vivo at 5 mg/kg in the series with Mus musculus [3] is 49.4%.

In the case of `Cc1nc(C)c(CNC2CCN(C(=O)c3cc4cc(Cl)ccc4n3Cc3ccc(Cl)cc3)C2)nc1C` (configuration not stated), the inhibition in vivo at 5 mg/kg in the series with Mus musculus [3] was 42.5%.

As to `O=C(c1cc2cc(Cl)ccc2n1Cc1ccc(Cl)cc1)N1CCN(Cc2ccc3c(c2)OCO3)CC1`, the inhibition in vivo at 5 mg/kg in the series with Mus musculus [3] amounted to 32.9%.

On to `Cc1nc(C)c(CN2CCN(C(=O)c3cc4cc(Cl)ccc4n3Cc3ccc(F)cc3)CC2)nc1C`, for which the inhibition in vivo at 5 mg/kg with Mus musculus [3] stood at 48.3%.

On to `COc1ccc(CN2CCN(C(=O)c3cc4cc(Cl)ccc4n3Cc3ccc(F)cc3)CC2)cc1`, for which the results for the half-inhibitory concentration (IC50) in series [1] and in series [2] were 195 nM and 83.5 nM, respectively. Also, the Activity entry in the series with RAW264.7 is listed as “Non-Toxic”. Further, in the series with Mus musculus [3], the inhibition in vivo at 5 mg/kg came to 43.1%.

`O=C(c1cc2cc(Cl)ccc2n1Cc1ccc(Cl)cc1)N1CCN(Cc2ccc(Cl)cc2)CC1`: the IC50 came out at 361 nM in series [1] and 210 nM in series [2]. In the series with Mus musculus [3], the inhibition in vivo at 5 mg/kg was 40.5%.

For `Cc1ccc(CN2CCN(C(=O)c3cc4cc(Cl)ccc4n3Cc3ccc(F)cc3)CC2)cc1`, the inhibition in vivo at 5 mg/kg with Mus musculus [3] was determined as 32.9%.

Regarding `COc1ccc2[nH]cc(CCNC(=O)c3cc4cc(Cl)ccc4n3Cc3ccc(F)cc3)c2c1`, the half-maximal inhibitory concentration (IC50) in series [1] is 407 nM; in series [2], 66.1 nM. Moreover, the Activity result in the series with RAW264.7 was “Non-Toxic”. The inhibition in vivo at 5 mg/kg with Mus musculus [3] was 50%.

Take `C[C@@H]1C[C@H]2[C@@H]3CCC4=CC(=O)C=C[C@]4(C)[C@@]3(F)[C@@H](O)C[C@]2(C)[C@@]1(O)C(=O)CO` [DEXAMETHASONE]: the inhibition in vivo at 0.5 mg/kg in the series on Mus musculus [4] fell in the range of 46.8 to 63.8%.

Regarding `O=C(c1cc2cc(Cl)ccc2n1Cc1ccc(F)cc1)N1CCN(Cc2ccccc2)CC1`, the inhibition in vivo at 5 mg/kg in the series on Mus musculus [3] amounted to 24%.

For `N#Cc1ccc(CN2CCN(C(=O)c3cc4cc(Cl)ccc4n3Cc3ccc(F)cc3)CC2)cc1`, the inhibition in vivo at 5 mg/kg in the series on Mus musculus [3] turned out to be 35.4%.

Regarding `Cc1cncc(CN2CCN(C(=O)c3cc4cc(Cl)ccc4n3Cc3ccc(Cl)cc3)CC2)c1`, in the series on Mus musculus [3], the inhibition in vivo at 5 mg/kg came to 29.8%.

The values above are taken from ChEMBL document CHEMBL4364303 (Eur J Med Chem, 2019).
